Data set [1] is described as follows: Colloidal aggregation by dynamic light scattering. The format is physicochemical. Conditions: for colloid-like particle formation by DLS: 50 mM KPi pH 7.0, 1% DMSO; for CAC relative to Nsp14 IC50: DLS CAC divided by Nsp14 IC50.
The subject of data set [2] is malate dehydrogenase (MDH). The data set can be described thus: Aggregation counter-screen, malate dehydrogenase inhibition. The format is biochemical. Conditions: for inhibition of MDH: absence of detergent; for inhibition of MDH with detergent: with 0.01% Triton X-100. For orientation: The purpose of a counterscreen is to sort out artefacts and off-target activity.
For data set [3], the target named is T1, SARS-CoV-2 Nsp14 (Severe acute respiratory syndrome coronavirus 2, UniProt P0DTD1). The format is biochemical. Conditions: preincubated at 10-fold IC50 for 1 h, diluted 100-fold.
Data set [4] has as its target T1, SARS-CoV-2 Nsp14. The data set is described as follows: Mechanism of action: IC50 at varying SAM and RNA concentrations. The class given is biochemical. The conditions noted are these: varying SAM or RNA concentration.
The target in another data set is AmpC β-lactamase (AmpC) (Escherichia coli, UniProt P00811). The class given is biochemical. The conditions noted are these: for inhibition of AmpC: absence of detergent; for inhibition of AmpC with detergent: with 0.01% Triton X-100.
Chain of AmpC β-lactamase (AmpC) (P00811 20-377): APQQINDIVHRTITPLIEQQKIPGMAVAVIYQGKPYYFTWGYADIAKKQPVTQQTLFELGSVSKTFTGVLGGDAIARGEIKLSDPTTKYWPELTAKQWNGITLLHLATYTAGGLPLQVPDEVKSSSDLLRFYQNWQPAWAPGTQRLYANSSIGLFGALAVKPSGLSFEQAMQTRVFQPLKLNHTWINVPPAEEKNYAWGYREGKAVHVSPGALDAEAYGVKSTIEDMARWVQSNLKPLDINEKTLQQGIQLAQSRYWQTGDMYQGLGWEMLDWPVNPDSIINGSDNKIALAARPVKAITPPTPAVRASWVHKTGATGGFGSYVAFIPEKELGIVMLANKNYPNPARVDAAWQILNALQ
Data set [5] relates to panel of 30 human SAM-dependent MTases. The data set can be described thus: Selectivity panel of 30 human SAM-dependent protein and RNA MTases. The format is biochemical. Conditions: compounds at 10 μM, 30 human MTases.
For another data set, the target named is Nsp14 (Severe acute respiratory syndrome coronavirus 2, UniProt P0DTD1). The data set is described as follows: Assessment of covalent binding to Nsp14 by LC-MS. Further details: species or system SARS-CoV-2. The procedure, abridged: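 SARS-CoV-2 Nsp14 was E. coli-expressed with a His6-SUMO tag and purified after SUMO removal. Protein was incubated with a 20-fold molar excess of test compound for 2 h at room temperature (20 °C), then diluted in 0.1% formic acid. Separation used HPLC with a 5–95% acetonitrile/water gradient, followed by ESI time-of-flight mass spectrometry.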

A further data set has as its system SARS-CoV-2. The data set is described as follows: Antiviral activity versus cell toxicity. The class given is cell-based.
The target of data set [6] is T1, SARS-CoV-2 Nsp14. The data set is described as follows: biochemical. The class given is biochemical.
A further data set deals with MDH or AmpC. The data set is described as follows: Aggregation counter-screen, enzyme not specified per compound. The format is biochemical. The conditions noted are these: for inhibition of MDH or AmpC: absence of detergent; for inhibition of MDH or AmpC with detergent: with 0.01% of detergent.

SMILES strings stand for the structures. “Also recorded” adds a separate entry of the source.

Turning to `CC(C)SCn1cnc2cnn(C)c2c1=O` [‘5604, 6-((Isopropylthio)methyl)-1-methyl-1H-pyrazolo[4,3-d]-pyrimidin-7(6H)-One], the “colloid-like particle formation by DLS” value in [1] is recorded as “CACs at relevant concentrations”. In [2], the “inhibition of MDH” value is listed as “inhibited MDH”.

On to `Cc1c(C(=O)/C=C/c2ccc(O)c([N+](=O)[O-])c2)c(C#N)c2n1CCC2` [‘4824, (E)-6-(3-(4-Hydroxy-3-nitrophenyl)acryloyl)-5-methyl-2,3-dihydro-1H-pyrrolizine-7-carbonitrile], for which the “reversibility of Nsp14 inhibition by jump/rapid dilution” value on SARS-CoV-2 Nsp14 [3] is on record as “inhibition by ‘4824 is not due to the nitrile electrophile”. Also, the “pattern of inhibition versus SAM and RNA” value on SARS-CoV-2 Nsp14 [4] is “SAM- and RNA-competitive pattern of inhibition”. Also, the “colloid-like particle formation by DLS” value in [1] is recorded as “did not form detectable particles by DLS”. In data set [2], the “inhibition of MDH” value was “did inhibit the counter-screening enzymes MDH and AmpC at relevant concentrations”; the “inhibition of MDH with detergent” value is on record as “inhibition was largely or entirely eliminated”. Moreover, at AmpC β-lactamase (AmpC), the “inhibition of AmpC” value is “did inhibit the counter-screening enzymes MDH and AmpC at relevant concentrations”; the “inhibition of AmpC with detergent” value is “inhibition was largely or entirely eliminated”. Besides, the “inhibition of panel enzymes (>50% criterion)” value (“inhibition … (>50% criterion)” below) in data set [5] was “no inhibition greater than 50% for any enzyme in the panel; also recorded: Nsp14-selective”.

Regarding `N#Cc1ccc(NC(=O)c2cc(C=O)n3c2CCCC3)c2cc(O)ccc12` [‘1911, N-(4-Cyano-7-hydroxynaphthalen-1-yl)-3-formyl-5,6,7,8-tetra-hydroindolizine-1-carboxamide], the “reversibility of Nsp14 inhibition by jump/rapid dilution” value at SARS-CoV-2 Nsp14 [3] was “little residual inhibition when diluted below its IC50”. In addition, on Nsp14, the “covalent adduct formation with Nsp14 by mass spectrometry” value is recorded as “did not increase the molecular mass of Nsp14”. Further, the “colloid-like particle formation by DLS” value in [1] is “did form colloid-like particles by DLS at a relevant concentration”. In [2], the “inhibition of MDH” value was “did inhibit AmpC and MDH in the absence of Triton”; the “inhibition of MDH with detergent” value is reported as “this inhibition disappeared”. Besides, at AmpC β-lactamase (AmpC), the “inhibition of AmpC” value was “did inhibit AmpC and MDH in the absence of Triton”; the “inhibition of AmpC with detergent” value is “this inhibition disappeared”. The “inhibition … (>50% criterion)” value in data set [5] is “inhibiting only two histone MTases; also recorded: only hit two very closely related MTases”. In the data set on SARS-CoV-2, the “antiviral activity versus cell toxicity” value was “for none of them could we distinguish anti-viral activity from cell toxicity”.

For `C=CC(=O)N(C)c1ccc(C(=O)Nc2ccc(-c3cn4ccsc4n3)cc2)cc1` [acryl41], the “covalent adduct formation with Nsp14 by mass spectrometry” value at Nsp14 is “did not form a measurable adduct by mass spectrometry”.

Consider `C=C(Cl)COC(=O)c1cnc2[nH]ccc2c1` [‘0741, 2-Chloroallyl 1H-pyrrolo[2,3-b]pyridine-5-carboxylate], for which, in [2], the “inhibition of MDH” value is on record as “inhibited MDH” and the “inhibition of MDH with detergent” value was “this effect was smaller”.

In general, IC50 refers to the midpoint of a concentration-inhibition curve. Read a low IC50 as inhibition by little substance. The compound `O=C(COC(=O)c1cc(-c2ccoc2)n[nH]1)Nc1ccc(Br)cc1` [‘1988, 2-((4-Bromophenyl)amino)-2-oxoethyl 3-(Furan-3-yl)-1H-pyra-zole-5-carboxylate] registered an IC50 against SARS-CoV-2 Nsp14 [6] of 6 µM. Besides, at SARS-CoV-2 Nsp14 [3], the “reversibility of Nsp14 inhibition by jump/rapid dilution” value is “noncovalent inhibitor”. For the same compound, the “pattern of inhibition versus SAM and RNA” value on SARS-CoV-2 Nsp14 [4] was “SAM- and RNA-competitive pattern of inhibition”. Moreover, in [1], the “colloid-like particle formation by DLS” value is on record as “formed colloid-like particles by DLS” and the “CAC relative to Nsp14 IC50” value is on record as 10 fold. Also, in data set [2], the “inhibition of MDH” value is on record as “inhibition of MDH was in a relevant range” and the “inhibition of MDH with detergent” value is “inhibition of both enzymes disappeared”. For the same compound, the “inhibition of AmpC with detergent” value at AmpC β-lactamase (AmpC) is on record as “inhibition of both enzymes disappeared”. Besides, the “inhibition … (>50% criterion)” value in data set [5] is on record as “inhibiting nine enzymes more than 50%”. Also, in the data set on SARS-CoV-2, the “antiviral activity versus cell toxicity” value is reported as “for none of them could we distinguish anti-viral activity from cell toxicity”.

With `C=CC(=O)NC[C@H](OC)C(=O)N1CCC(C2C(=O)Nc3cc(Cl)ccc32)CC1` (stereo partly drawn) [acryl42_10, N-((2S)-3-(4-(6-Chloro-2-oxoindolin-3-yl)piperidin-1-yl)-2-methoxy-3-oxopropyl)acrylamide], inhibition against SARS-CoV-2 Nsp14 [6] was half-maximal at 7 µM (IC50). The “fold more potent than acryl42” value at SARS-CoV-2 Nsp14 [6] (relative to parent acryl42) was determined as 4.5 fold. Further, the “antiviral activity versus cell toxicity” value in the data set on SARS-CoV-2 is reported as “for none of them could we distinguish anti-viral activity from cell toxicity”.

For the compound `Oc1ccccc1-c1ncnc2[nH]ccc12` [‘0683, 2-(7H-Pyrrolo[2,3-d]pyrimidin-4-yl)phenolv], the “ligand efficiency (LE)” value on SARS-CoV-2 Nsp14 [6] (from Nsp14 IC50) is recorded as 0.42 kcal/heavy atom. Also, the “pattern of inhibition versus SAM and RNA” value at SARS-CoV-2 Nsp14 [4] was “competitive and presumably reversible inhibitor of both SAM and RNA binding”. Also, in [2], the “inhibition of MDH” value is “both MDH and AmpC”. Besides, the “inhibition of AmpC” value on AmpC β-lactamase (AmpC) was “both MDH and AmpC”. The “antiviral activity versus cell toxicity” value with SARS-CoV-2 is recorded as “for none of them could we distinguish anti-viral activity from cell toxicity”.

For the compound `O=C(NC1CSC1)c1ncnn2cccc12` [‘5763, N-(Thietan-3-yl)pyrrolo[2,1-f][1,2,4]triazine-4-carboxamide], the “colloid-like particle formation by DLS” value in data set [1] is listed as “CACs at relevant concentrations”.

`Cc1nc2ncc(-c3c[nH]nn3)cc2[nH]1` [‘0222, 2-Methyl-6-(1H-1,2,3-triazol-4-yl)-1H-imidazo[4,5-b]pyridine]: the “colloid-like particle formation by DLS” value in data set [1] is reported as “CACs at relevant concentrations”.

Regarding `Cc1c(C(=O)/C=C/c2cc(Br)c(O)cc2F)c(C#N)c2n1CCC2` [‘6953, (E)-6-(3-(5-Bromo-2-fluoro-4-hydroxyphenyl)acryloyl)-5-methyl-2,3-dihydro-1H-pyrrolizine-7-carbonitrile], in data set [1], the “colloid-like particle formation by DLS” value is listed as “did form colloid-like particles by DLS”. For the same compound, in the data set with MDH or AmpC, the “inhibition of MDH or AmpC” value is “inhibited MDH or AmpC at relevant concentrations” and the “inhibition of MDH or AmpC with detergent” value was “inhibition was largely eliminated”.

`CN(C)c1cncc(NC(=O)c2ccc(C=O)cc2O)c1` [‘1889, N-(5-(Dimethylamino)pyridin-3-yl)-4-formyl-2-hydroxybenza-mide]: the “CAC relative to Nsp14 IC50” value in data set [1] is recorded as “CAC five-fold higher than its Nsp14 IC50”. In addition, in [2], the “inhibition of MDH” value is listed as “did not inhibit either counter-screening enzyme under any measured condition”. The “inhibition of AmpC” value against AmpC β-lactamase (AmpC) was “did not inhibit either counter-screening enzyme under any measured condition”.

For `Cn1c(=O)[nH]c2ncc(-c3cccc(C(=O)Nc4cccc(C#N)c4)c3)cc21` [‘9213, N-(3-Cyanophenyl)-3-(1-methyl-2-oxo-2,3-dihydro-1H-imidazo-[4,5-b]pyridin-6-yl)benzamide], the “enzyme inhibition at 30 and 50 μM” value at SARS-CoV-2 Nsp14 [6] (tested at 30 and 50 μM) is recorded as “more than 50%”. Also, in data set [1], the “colloid-like particle formation by DLS” value is given as “did form colloid-like particles by DLS”.

Take `Cn1ncc(N)c1-c1cc2ccccc2[nH]1` [‘6066, 5-(1H-Indol-2-yl)-1-methyl-1H-pyrazol-4-amine]: the “colloid-like particle formation by DLS” value in [1] is “CACs at relevant concentrations”.

In the case of `CCC(=O)NCCC(=O)N1CCC(C2C(=O)Nc3cc(Cl)ccc32)CC1` (centres unmarked) [ZD160–68, N-(3-(4-(6-Chloro-2-oxoindolin-3-yl)piperidin-1-yl)-3-oxopropyl)-propionamide], the “Nsp14 enzymatic inhibition (in words)” value on SARS-CoV-2 Nsp14 [6] was “inactive; also recorded: no enzymatic inhibition”.

Turning to `N#Cc1c(C(=O)NCc2ccc(O)c([N+](=O)[O-])c2)[nH]c2ccccc12` [‘6943, 3-Cyano-N-(4-hydroxy-3-nitrobenzyl)-1H-indole-2-carboxamide], in data set [1], the “colloid-like particle formation by DLS” value is listed as “did form colloid-like particles by DLS”. Besides, in the data set with MDH or AmpC, the “inhibition of MDH or AmpC” value was “inhibited MDH or AmpC at relevant concentrations” and the “inhibition of MDH or AmpC with detergent” value is recorded as “inhibition was largely eliminated”.

Take `Cc1cc(C(=O)Nc2cccc(N3CCNC3=O)c2C)sc1C=O` [‘4975, 5-Formyl-4-methyl-N-(2-methyl-3-(2-oxoimidazolidin-1-yl)-phenyl)thiophene-2-carboxamide]: the “antiviral activity versus cell toxicity” value in the data set with SARS-CoV-2 is “for none of them could we distinguish anti-viral activity from cell toxicity”.

Regarding `Cn1c(C(=O)NCc2ccc(O)c([N+](=O)[O-])c2)c(Br)c2ccccc21` [‘6947, 3-Bromo-N-(4-hydroxy-3-nitrobenzyl)-1-methyl-1H-indole-2-carboxamide], in data set [1], the “colloid-like particle formation by DLS” value was “did form colloid-like particles by DLS”. Besides, in the data set on MDH or AmpC, the “inhibition of MDH or AmpC” value was “inhibited MDH or AmpC at relevant concentrations” and the “inhibition of MDH or AmpC with detergent” value was “inhibition was largely eliminated”.

The values above are taken from PMC10374283 (Journal of medicinal chemistry, 2023).
